CYP2C9 act: increases human cytochrome P450 2C9 activity; P11712; recombinant CYP2C9, luciferin-H conversion, luminescence; stronger effect = higher value; factor 1 = untreated enzyme, 0 = blocked; activation factor at 5 µM; hit rate 1.4% among 96,000;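 active = activation factor of 2 or more for CYP2C9 at a 5 µM dose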;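 note: 0 = sulfaphenazole-blocked wells and 1 = vehicle-only wells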
Ecoli tolC: E. coli tolC mutant growth inhibition | AID 573 | growth inhibition, % at 10 µM (by protocol) | E. coli BW25113 tolC mutant growth, OD615 | hit rate 2.2% among 65,000;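 active = growth inhibition at or above a cutoff equal to the mean over every tested compound plus 3 SD, cut at about 60% in these data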;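 note: growth measured after 20 h incubation at 37 °C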
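Signal: optical density read at 615 nm; Assay system: E. coli ΔtolC::kan strain BW25113; Times: 20 h incubation with compound, 37 °C; Dosing: 10 µM final, single dose.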
E coli WT exp: blocks growth of wild type E. coli BW25113 | hit rate 0.15% among 98,000 | growth inhibition, % at 100 µM | OD600 absorbance;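 active = growth inhibition above about 50% at one test dose, limit read from the data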;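 note: growth measured after 20 h incubation at 37 °C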
CYP2C19 act: cytochrome P450 2C19 (human) activation | P33261 | recombinant CYP2C19, luciferin-H EGE luminescence; stronger effect = higher value; 0 = fully inhibited enzyme, 1 = untreated enzyme | activation factor at 5 µM | 96,000 tested, under 10 active | AID 1025;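 active = activation factor of at least 2 at 5 µM in the primary screen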;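 note: 0 = wells with 2.5 mM tranylcypromine and 1 = vehicle-only wells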
Target sequence (P33261 whole entry, looked up): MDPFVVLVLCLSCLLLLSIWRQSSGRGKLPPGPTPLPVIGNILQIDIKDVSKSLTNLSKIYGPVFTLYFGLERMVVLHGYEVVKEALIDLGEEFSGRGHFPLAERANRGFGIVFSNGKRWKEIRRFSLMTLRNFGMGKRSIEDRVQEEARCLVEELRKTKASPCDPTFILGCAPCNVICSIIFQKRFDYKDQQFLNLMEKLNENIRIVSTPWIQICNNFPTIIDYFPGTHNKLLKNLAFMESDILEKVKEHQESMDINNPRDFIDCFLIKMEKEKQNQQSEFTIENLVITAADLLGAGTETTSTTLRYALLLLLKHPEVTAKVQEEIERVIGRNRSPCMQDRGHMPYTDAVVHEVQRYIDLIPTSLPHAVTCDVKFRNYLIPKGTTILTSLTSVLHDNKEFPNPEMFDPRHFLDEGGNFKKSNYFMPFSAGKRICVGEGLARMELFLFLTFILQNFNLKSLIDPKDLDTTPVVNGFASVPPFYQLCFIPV
CYP2C9 inh: blocks human cytochrome P450 2C9; CYP2C9 Supersomes, luciferin-H conversion, luminescence; inhibition, % at 5 µM; hit rate 20% among 96,000; P11712; AID 777;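 active = blocking of liver enzyme CYP2C9 beyond about 50% at 5 µM, limit read from the data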
CYP2C19 inhib: blocks human cytochrome P450 2C19; hit rate 21% among 96,000; AID 778; CYP2C19 Supersomes, luciferin-H EGE luminescence, 30 min; inhibition, % at 5 µM; P33261;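 active = CYP2C19 inhibition above a set limit at 5 µM in the primary screen, cut at about 50% in these data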;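 note: plate controls were negative control wells for no effect and 2.5 mM tranylcypromine positive control for full effect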
Numbers without * were called inactive; / = no result given. A selection: hits, their analogues and other compounds. The true share with any hit is near 29%.

SMILES	CYP2C9 act	Ecoli tolC	E coli WT exp	CYP2C19 act	CYP2C9 inh	CYP2C19 inhib
COc1ccc(-c2cc(=O)oc3c(C)c(OCc4nn[nH]n4)ccc23)cc1	0	37	-2	0.2	97*	79*
O=C(CN1CCCCC1)Nc1cccc(Cl)c1Cl	1.1	-5	9	0.7	-11	31
O=S(=O)(NCc1ccco1)c1cccc(S(=O)(=O)N2CCOCC2)c1	1.1	-10	11	0.5	-5	50*
COc1cccc(NC(=O)c2ccccc2NS(C)(=O)=O)c1	0.3	-1	2	0.9	65*	9
CC(=O)c1c(C)[nH]c(C(=O)Nc2ccc(C)cn2)c1C	0.9	-10	8	0.7	9	33
Cc1ccc(-c2nn3c(C)nnc3c3ccccc23)cc1S(=O)(=O)NCc1ccccc1	0.5	/	-5	0.7	46	28
COC(=O)c1nnn(-c2nonc2N)c1CSc1ccccn1	0.8	0	4	0.2	23	80*
CCOc1cc(C2Nc3ccccc3C(=O)N2c2ccccc2OC)ccc1O (stereo not drawn)	0.5	7	7	0.8	52*	21
COc1ccc(NC(=O)CSC2CC(=O)N(c3ccc4c(c3)OCCO4)C2=O)cc1 (stereo not drawn)	0.7	-5	-1	0.5	27	48
Cc1nc2ncnn2c(N2CCC(C(=O)NCC3CCCO3)CC2)c1Cc1ccccc1 (stereo not drawn)	/	-14	/	/	/	/
Cc1cccc(NC(=S)NC(=O)/C=C/c2ccco2)n1	0.5	/	-5	0.5	55*	50
CC1(C)C(=O)OC(c2cccs2)C(C)(C)C1=O (stereo not drawn)	1	-9	7	0.3	5	71*
Cc1ccc(SC(C)C(=O)NCC(C)C)cc1 (stereo not drawn)	0.7	2	0	0.7	29	35
COc1ccc(S(=O)(=O)N(C)CC(=O)N2CCN(C)CC2)cc1C	0.9	-30	-2	1.1	12	-12
COc1cc(OC)c(NC(=O)CCc2nc(-c3cccs3)no2)cc1Cl	0.4	32	-6	0.1	62*	92*
COc1cc(NC(=O)c2cnn3c(C)cc(C)nc23)c(OC)cc1Cl	0.9	20	-5	0.8	11	22
Cc1nnc2ccc(N3CCN(C(=O)c4ccccc4)CC3)nn12	1.2	-10	-2	0.8	-17	17
c1coc(CN2CN=C(Nc3nc4ccccc4s3)NC2)c1	1	-6	-2	0.9	1	14
COc1ccc(OCC(O)COc2ccc(OC)cc2)cc1	0.5	17	7	0.1	50	89*
Cc1cnc(-c2nnc(N(C)C(=O)c3ccncc3)s2)cn1	/	-21	/	/	/	/
Cc1ccc(C(=O)C2COC(=O)C2)cc1 (stereo not drawn)	1.1	-11	5	1	-7	0
CC(C(=O)Nc1cccnc1)N1C(=O)C2C3C=CC(C3)C2C1=O (stereo not drawn)	1	-19	-1	1	0	4
COC(=O)C1=C(C)Nc2nnnn2C1c1cc(OC)ccc1OC (stereo not drawn)	0.4	-18	0	0.7	61*	30
O=C(Cc1cccs1)Nc1ccc(NC(=O)c2ccco2)cc1	0.3	-13	0	0.9	72*	13
O=C(NC1CCCCC1)N1CCC(n2cnc3ccccc32)CC1	1.2	-23	1	1.1	-17	-8
SMILES	CYP2C9 act	Ecoli tolC	E coli WT exp	CYP2C19 act	CYP2C9 inh	CYP2C19 inhib
O=C(CSc1nnc2ccccn12)c1ccc(OC(F)F)cc1OC(F)F	0.7	8	7	0.2	27	76*
O=C(Cc1c[nH]c2ccccc12)Nc1nc2ccccc2[nH]1	0.4	17	22	0.5	58*	54*
CCOC(=O)C1CCCN(S(=O)(=O)Cc2ccccc2)C1 (stereo not drawn)	0.9	2	-4	0.8	10	20
CCn1c(SCC(=O)Nc2cc(C)on2)nnc1-c1ccncc1	0.8	-14	-1	0.3	18	73*
CCCN(CCO)Cc1cccc(Cl)c1	1	-10	9	0.9	-5	7
Cc1oc(=O)c(NC(=O)c2cccc(Cl)c2)cc1C(=O)c1ccccc1	0.9	/	-11	0.8	6	25
S=c1[nH]c2cc(Cl)ccc2s1	0.8	/	53*	0.9	17	7
Cc1ccc(NC(=O)c2cc(S(=O)(=O)N3CCCCC3)ccc2N2CCOCC2)cc1F	0.3	/	-7	1.1	68*	-7
CCOc1ccccc1C1CC(=O)Nc2c1c(=O)n(C)c(=O)n2C (stereo not drawn)	0.5	/	1	0.6	46	45
Cc1cc(C)c2c(CC(=O)Nc3ccc(Cl)cn3)coc2c1	1.1	11	-4	0.9	-12	13
COc1cc(C2c3c(n[nH]c3C)C(=O)N2c2ccc(Br)cc2)ccc1O (stereo not drawn)	0.7	13	10	0.5	31	52*
COc1ccc(C)cc1S(=O)(=O)Nc1cccc(SC)c1	0.8	8	4	0.8	22	21
COC(=O)c1ccccc1NC(=O)CN1CCC(n2nnc3cc(C(F)(F)F)ccc32)CC1	0.2	/	-8	0.3	82*	70*
CN(CC(=O)Nc1cccc2c1CCCC2)S(=O)(=O)c1ccc(Br)cc1	1	/	-2	1	-4	3
COc1ccc(-n2nnnc2SCC(N)=O)cc1	1.1	-7	5	1.1	-15	-11
Cc1cccc(NC(=O)CSc2nc3ccccc3c3nc(CCc4c(C)n[nH]c4C)nn23)c1	0.1	/	-6	0.3	88*	66*
COc1ccccc1N=c1oc2c(OC)cccc2cc1C(=O)NCc1ccco1	0.4	-10	-7	0.3	62*	66*
Cc1ccc(Cn2c(CN3CCOCC3)nc3c2c(=O)n(C)c(=O)n3C)cc1	/	-6	1	/	/	/
CC(C)(Oc1ccc(CCNC(=O)c2ccc(Cl)cc2)cc1)C(=O)O	/	17	/	/	/	/
Cc1nn(-c2ccccc2)c2[nH]c(=O)c(CNc3ccc(N4CCOCC4)cc3)cc12	0.4	-4	-6	0.7	57*	34
CCOc1ccc(N2C(=O)CC(N3CCN(C(=O)CN4CCCC4)CC3)C2=O)cc1 (stereo not drawn)	1	-10	1	1	-4	1
CN(C)C(/C=C/Nc1ccc(C#N)cc1)=C(C#N)C#N	0.8	/	-1	0.4	25	58*
COC(=O)Oc1ccc(/C=N/NC(=O)CN(c2ccccc2Cl)S(C)(=O)=O)cc1OC	0.4	/	-2	0.7	63*	34
O=C1NC(=O)C2(CCc3ccccc32)N1 (stereo not drawn)	1.1	-9	1	0.9	-9	7
CCS(=O)(=O)c1nc(NC(C)=O)n[nH]1	1.1	-14	2	1.1	-9	-8
CC(C)c1nnc(NC(=O)CCCCCN2C(=O)C3C4C=CC(C4)C3C2=O)s1 (stereo not drawn)	0.8	/	2	1	19	-2
CCCN1C2CCCC1CC(NC(=O)c1cc(OC)c(OC)c(OC)c1)C2 (stereo not drawn)	1	-22	-4	1	0	2
